Data published in ChEMBL document CHEMBL3877303 (J Med Chem, 2017).
Active and inactive are the calls of the source. The calls are words filed in the database; no cut-off is given here.

Experiments:
[1] = Cell cycle arrest in human MEG01 cells assessed as accumulation at G0/G1 phase at 1 uM after 24 hrs by propidium iodide/RNase staining based flow cytometry; type: functional; details: MEG-01
Procedure, shortened: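 Cells were exposed to serially diluted compound, then fixed in cold 70% ethanol overnight at -20 °C. They were stained with PI/RNase buffer for DNA-content cell-cycle analysis.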

[2] = biological target: BCR/ABL p210 fusion protein (Homo sapiens, UniProt A1Z199); assay: Inhibition of human BCR/ABL p210 fusion protein expressed in BAF3 cells assessed as growth inhibition measured after 72 hrs by CellTiter-Glo or CCK8 assay; type: cell-based
Procedure, shortened: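 Seeded at 1 to 2.5×10^4 cells/mL with various compound concentrations, 72 h. Viability read by CellTiter-Glo luminescence or CCK-8 absorbance (450/655 nm), normalized to DMSO control, GI50 from curve fit, triplicate testing.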

[3] = Tmax in Sprague-Dawley rat at 10 mg/kg, po; type: ADME, organism-based; details: in vivo
Procedure, shortened: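 Male Sprague-Dawley rats, 6-8 weeks old, fasted overnight, dosed iv or po. Jugular vein blood (~0.2 mL, heparin) sampled at 1 min to 8 h (iv) or 5 min to 24 h (po). Plasma separated by centrifugation at 2-8 °C and stored at -80 °C before analysis.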

[4] = biological target: Tyrosine-protein kinase ABL1 (Homo sapiens, UniProt P00519); assay: Inhibition of C-terminal His-tagged human ABL1 expressed in baculovirus infected SF9 cells using Tyr 02 peptide as substrate measured after 1 hr by FRET based Z'Lyte assay
[5] = biological target: T1, Mast/stem cell growth factor receptor Kit (Homo sapiens, UniProt P10721); assay: Inhibition of c-KIT autophosphorylation at Y719 in human GISTT1 cells at 0.03 to 10 uM measured after 2 hrs by immunoblotting; type: cell-based
Procedure, shortened: (§1)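 After an ice-cold PBS wash, cells were lysed in RIPA buffer (50 mM Tris pH 8.0) with protease and phosphatase inhibitors, and protein was quantified by BCA. Lysates were run on SDS-PAGE, transferred to PVDF and blocked in 5% milk/TBST. Phospho- and total proteins were probed by immunoblot with ECL detection; β-actin served as loading control.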

[6] = biological target: Macrophage colony-stimulating factor 1 receptor (Homo sapiens, UniProt P07333); assay: Inhibition of recombinant His-tagged human CSF1R cytoplasmic domain expressed in baculovirus expression system assessed as residual activity at 1 uM measured after 1 hr by FRET based Z'Lyte assay relative to control
[7] = biological target: T1, Mast/stem cell growth factor receptor Kit; assay: Inhibition of c-KIT mediated signaling pathways assessed as reduction in ERK1/2 phosphorylation at T202/Y204 in human GISTT1 cells at 0.03 to 10 uM measured after 2 hrs by immunoblotting; type: cell-based; procedure, shortened: as §1
[8] = tested on: KU812 cell line; assay: Induction of apoptosis in human KU812 cells assessed as cleavage of PARP at 0.1 to 3 uM by Western blot analysis; type: functional, cell-based
Procedure, shortened: (§2)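 Cells were treated with DMSO or serially diluted compound for the indicated periods. They were washed in ice-cold PBS and lysed in RIPA buffer with protease/phosphatase inhibitors, and protein was quantified by BCA. Lysates were resolved by SDS-PAGE, transferred to PVDF and blocked in 5% milk/TBST. Blots were probed for PARP and caspase-3, with β-actin as loading control, and detected by ECL.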

[9] = AUC (0 to infinity) in Sprague-Dawley rat at 10 mg/kg, po; type: ADME, organism-based; design: dose 10 mg/kg, time infinity, route oral; details: in vivo
Procedure, shortened: (§3)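 Male Sprague-Dawley rats aged six to eight weeks were fasted overnight and then dosed iv or orally. Blood (~0.2 mL) was drawn from the jugular vein into heparin and kept on ice. Sampling was at 1 min to 8 h for iv and 5 min to 24 h for oral. Plasma was separated by centrifugation at 2-8 °C and stored at -80 °C until analysis.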

[10] = biological target: T1, Mast/stem cell growth factor receptor Kit; assay: Inhibition of c-KIT autophosphorylation at Y703 in human GIST882 cells at 0.01 to 3 uM measured after 2 hrs by immunoblotting; type: cell-based; procedure, shortened: as §1
[11] = tested on: GIST882; assay: Induction of apoptosis in human GIST882 cells assessed as increase in cleaved caspase-3 level at 0.1 to 3 uM by Western blot analysis; type: functional, cell-based; procedure, shortened: as §2
[12] = biological target: T1, Mast/stem cell growth factor receptor Kit; assay: Inhibition of c-KIT autophosphorylation at Y823 in human GIST882 cells at 0.01 to 3 uM measured after 2 hrs by immunoblotting; type: cell-based; procedure, shortened: as §1
[13] = biological target: Serine/threonine-protein kinase 10 (Homo sapiens) (UniProt O94804); assay: Inhibition of LOK (unknown origin) assessed as residual activity at 1 uM by KINOMEscan binding assay relative to control
[14] = biological target: Tyrosine-protein kinase Lck (Homo sapiens, UniProt P06239); assay: Inhibition of recombinant C-terminal His-tagged human LCK cytoplasmic domain expressed in baculovirus expression system assessed as residual activity at 1 uM measured after 1 hr by FRET based Z'Lyte assay relative to control
[15] = biological target: T1, Mast/stem cell growth factor receptor Kit; assay: Inhibition of c-KIT mediated signaling pathways assessed as reduction in S6 phosphorylation at S235/236 in human GISTT1 cells at 0.03 to 10 uM measured after 2 hrs by immunoblotting; type: cell-based; procedure, shortened: as §1
[16] = Cmax in Sprague-Dawley rat at 1 mg/kg, iv; type: ADME, organism-based; design: dose 1 mg/kg, route intravenous; details: in vivo; procedure, shortened: as §3
[17] = biological target: T1, Mast/stem cell growth factor receptor Kit; assay: Inhibition of c-KIT autophosphorylation at Y703 in human GISTT1 cells at 0.03 to 10 uM measured after 2 hrs by immunoblotting; type: cell-based; procedure, shortened: as §1

T1 sequence (P10721 whole entry): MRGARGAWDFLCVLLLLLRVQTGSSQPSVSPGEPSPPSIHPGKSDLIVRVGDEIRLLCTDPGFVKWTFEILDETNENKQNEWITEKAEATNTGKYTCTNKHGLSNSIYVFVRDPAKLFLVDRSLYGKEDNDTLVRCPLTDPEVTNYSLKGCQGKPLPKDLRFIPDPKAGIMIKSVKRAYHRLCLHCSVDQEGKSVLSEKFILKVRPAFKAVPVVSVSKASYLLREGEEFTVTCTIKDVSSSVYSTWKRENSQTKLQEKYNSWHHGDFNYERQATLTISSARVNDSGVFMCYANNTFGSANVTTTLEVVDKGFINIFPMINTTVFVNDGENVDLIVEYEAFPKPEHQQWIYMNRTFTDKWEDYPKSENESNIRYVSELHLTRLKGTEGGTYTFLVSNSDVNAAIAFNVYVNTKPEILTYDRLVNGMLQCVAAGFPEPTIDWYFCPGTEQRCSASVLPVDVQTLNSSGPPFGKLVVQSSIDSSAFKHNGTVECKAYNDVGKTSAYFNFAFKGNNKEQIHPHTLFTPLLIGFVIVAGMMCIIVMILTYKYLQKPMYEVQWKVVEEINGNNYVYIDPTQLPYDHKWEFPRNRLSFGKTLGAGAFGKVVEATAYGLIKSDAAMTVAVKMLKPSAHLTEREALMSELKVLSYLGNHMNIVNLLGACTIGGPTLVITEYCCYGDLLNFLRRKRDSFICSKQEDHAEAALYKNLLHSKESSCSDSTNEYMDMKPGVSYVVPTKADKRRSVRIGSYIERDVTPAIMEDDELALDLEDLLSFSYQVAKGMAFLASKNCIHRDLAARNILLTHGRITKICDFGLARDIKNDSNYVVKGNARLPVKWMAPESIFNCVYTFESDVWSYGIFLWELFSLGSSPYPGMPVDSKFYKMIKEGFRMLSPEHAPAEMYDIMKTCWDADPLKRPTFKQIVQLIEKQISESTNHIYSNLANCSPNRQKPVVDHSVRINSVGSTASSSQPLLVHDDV
Macrophage colony-stimulating factor 1 receptor, sequence (P07333 whole entry, the tested form may be a part): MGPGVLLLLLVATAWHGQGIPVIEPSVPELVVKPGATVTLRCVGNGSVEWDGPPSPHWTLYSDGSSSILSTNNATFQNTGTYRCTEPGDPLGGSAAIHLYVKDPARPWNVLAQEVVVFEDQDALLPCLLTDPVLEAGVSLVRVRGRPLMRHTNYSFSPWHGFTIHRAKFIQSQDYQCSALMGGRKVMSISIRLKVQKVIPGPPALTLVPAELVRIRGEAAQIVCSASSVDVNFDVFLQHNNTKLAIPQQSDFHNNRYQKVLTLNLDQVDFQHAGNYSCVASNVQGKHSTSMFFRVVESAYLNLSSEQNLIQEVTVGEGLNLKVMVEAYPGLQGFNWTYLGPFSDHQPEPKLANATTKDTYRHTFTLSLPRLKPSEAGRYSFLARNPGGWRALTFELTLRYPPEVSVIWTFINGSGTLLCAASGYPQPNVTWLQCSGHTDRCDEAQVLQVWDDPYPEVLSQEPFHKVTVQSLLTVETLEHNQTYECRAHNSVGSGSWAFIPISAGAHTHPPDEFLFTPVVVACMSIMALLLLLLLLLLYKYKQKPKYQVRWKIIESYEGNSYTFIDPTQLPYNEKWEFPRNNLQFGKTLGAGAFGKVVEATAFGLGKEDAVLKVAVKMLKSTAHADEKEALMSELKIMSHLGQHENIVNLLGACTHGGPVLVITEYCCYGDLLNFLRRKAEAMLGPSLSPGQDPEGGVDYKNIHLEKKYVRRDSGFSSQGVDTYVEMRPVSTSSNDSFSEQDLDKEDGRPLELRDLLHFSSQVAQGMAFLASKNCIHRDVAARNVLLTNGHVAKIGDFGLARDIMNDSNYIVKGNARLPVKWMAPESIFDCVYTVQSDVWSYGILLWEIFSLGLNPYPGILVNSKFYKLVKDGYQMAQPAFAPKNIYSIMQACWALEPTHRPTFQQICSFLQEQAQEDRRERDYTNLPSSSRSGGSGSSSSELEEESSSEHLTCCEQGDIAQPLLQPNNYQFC
Serine/threonine-protein kinase 10 (Homo sapiens), sequence (O94804 whole entry, looked up, the tested form may be a part): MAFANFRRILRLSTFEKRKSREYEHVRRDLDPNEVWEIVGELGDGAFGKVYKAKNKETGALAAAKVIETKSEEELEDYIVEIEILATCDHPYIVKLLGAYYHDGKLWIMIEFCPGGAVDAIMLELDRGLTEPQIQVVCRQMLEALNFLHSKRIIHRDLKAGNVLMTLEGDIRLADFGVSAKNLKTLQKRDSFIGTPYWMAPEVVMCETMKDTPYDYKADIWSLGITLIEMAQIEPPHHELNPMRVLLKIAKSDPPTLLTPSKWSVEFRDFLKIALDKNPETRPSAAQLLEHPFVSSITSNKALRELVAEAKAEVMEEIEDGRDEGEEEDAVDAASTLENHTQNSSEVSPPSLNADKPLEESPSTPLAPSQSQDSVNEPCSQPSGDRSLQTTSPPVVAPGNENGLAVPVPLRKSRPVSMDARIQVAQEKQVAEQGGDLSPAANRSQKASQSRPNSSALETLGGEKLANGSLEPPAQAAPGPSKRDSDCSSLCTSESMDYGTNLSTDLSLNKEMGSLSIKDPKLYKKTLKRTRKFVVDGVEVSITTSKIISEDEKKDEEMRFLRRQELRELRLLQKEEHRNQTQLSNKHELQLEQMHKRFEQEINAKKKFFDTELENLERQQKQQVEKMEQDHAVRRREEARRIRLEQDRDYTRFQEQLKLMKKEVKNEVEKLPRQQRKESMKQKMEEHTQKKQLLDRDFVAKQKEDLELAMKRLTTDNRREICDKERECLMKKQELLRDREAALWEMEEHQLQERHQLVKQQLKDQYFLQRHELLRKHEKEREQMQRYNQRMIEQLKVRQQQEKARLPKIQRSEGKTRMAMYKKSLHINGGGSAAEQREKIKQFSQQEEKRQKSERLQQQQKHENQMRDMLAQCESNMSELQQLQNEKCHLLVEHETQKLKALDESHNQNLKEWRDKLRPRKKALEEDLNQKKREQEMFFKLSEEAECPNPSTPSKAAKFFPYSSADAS
Tyrosine-protein kinase ABL1, sequence (P00519 whole entry): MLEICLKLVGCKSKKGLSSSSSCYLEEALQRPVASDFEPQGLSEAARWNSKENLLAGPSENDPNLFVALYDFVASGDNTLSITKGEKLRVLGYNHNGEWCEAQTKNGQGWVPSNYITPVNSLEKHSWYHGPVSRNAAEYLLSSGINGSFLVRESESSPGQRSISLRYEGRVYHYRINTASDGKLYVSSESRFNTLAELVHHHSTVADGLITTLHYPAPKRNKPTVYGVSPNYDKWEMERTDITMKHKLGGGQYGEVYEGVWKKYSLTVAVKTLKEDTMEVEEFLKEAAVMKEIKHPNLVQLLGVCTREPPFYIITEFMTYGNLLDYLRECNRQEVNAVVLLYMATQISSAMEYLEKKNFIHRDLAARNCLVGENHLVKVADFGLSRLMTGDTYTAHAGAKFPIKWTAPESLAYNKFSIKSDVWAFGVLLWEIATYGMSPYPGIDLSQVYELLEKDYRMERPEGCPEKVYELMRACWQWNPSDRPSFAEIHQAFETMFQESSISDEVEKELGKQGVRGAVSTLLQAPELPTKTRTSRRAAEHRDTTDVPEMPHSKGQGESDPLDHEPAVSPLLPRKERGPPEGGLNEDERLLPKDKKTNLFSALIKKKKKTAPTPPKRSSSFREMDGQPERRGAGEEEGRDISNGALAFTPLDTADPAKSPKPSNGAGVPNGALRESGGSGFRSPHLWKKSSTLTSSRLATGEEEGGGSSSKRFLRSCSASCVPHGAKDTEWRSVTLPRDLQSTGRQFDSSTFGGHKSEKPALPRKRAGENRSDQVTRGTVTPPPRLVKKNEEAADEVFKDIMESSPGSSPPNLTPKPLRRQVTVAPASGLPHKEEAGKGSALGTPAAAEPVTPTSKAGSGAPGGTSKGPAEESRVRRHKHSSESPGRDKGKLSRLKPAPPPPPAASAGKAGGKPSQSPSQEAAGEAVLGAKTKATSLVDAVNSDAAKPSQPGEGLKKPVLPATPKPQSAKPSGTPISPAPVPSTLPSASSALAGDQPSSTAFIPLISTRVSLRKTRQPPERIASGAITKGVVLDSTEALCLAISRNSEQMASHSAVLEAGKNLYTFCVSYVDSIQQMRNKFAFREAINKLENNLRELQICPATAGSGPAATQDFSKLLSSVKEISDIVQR
Tyrosine-protein kinase Lck, sequence (P06239 2-509 limits assumed): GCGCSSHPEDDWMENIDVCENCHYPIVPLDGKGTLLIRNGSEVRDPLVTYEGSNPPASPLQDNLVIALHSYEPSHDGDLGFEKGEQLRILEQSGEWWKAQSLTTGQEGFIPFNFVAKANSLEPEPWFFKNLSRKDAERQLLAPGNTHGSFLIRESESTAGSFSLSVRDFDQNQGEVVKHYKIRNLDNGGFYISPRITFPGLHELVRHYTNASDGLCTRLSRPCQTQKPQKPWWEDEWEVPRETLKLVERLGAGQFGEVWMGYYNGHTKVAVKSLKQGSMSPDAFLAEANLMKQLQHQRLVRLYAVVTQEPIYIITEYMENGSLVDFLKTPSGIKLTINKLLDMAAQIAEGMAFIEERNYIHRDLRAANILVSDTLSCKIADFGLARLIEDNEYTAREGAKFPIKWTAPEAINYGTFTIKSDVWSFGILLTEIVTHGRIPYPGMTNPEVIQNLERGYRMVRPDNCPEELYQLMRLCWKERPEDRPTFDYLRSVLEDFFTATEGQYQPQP
BCR/ABL p210 fusion protein, sequence (A1Z199 1-97): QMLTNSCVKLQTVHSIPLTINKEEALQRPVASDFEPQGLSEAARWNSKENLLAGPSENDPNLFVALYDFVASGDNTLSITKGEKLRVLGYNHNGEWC

Row | SMILES | Activity [1] | GI50 [2] | Tmax [3] | IC50 [4] | inhibition [5] | Activity [6] | inhibition [7] | Activity [8] | AUC(0-inf) [9] | inhibition [10] | Activity [11] | inhibition [12] | Activity [13] | Activity [14] | inhibition [15] | Cmax [16] | inhibition [17]
1 | Cc1ccc(NC(=O)c2ccc(CN3CCN(C)CC3)cc2)cc1Nc1nccc(-c2cccnc2)n1 [IMATINIB] | Active | – | – | – | – | – | – | – | – | – | – | – | – | – | – | – | –
2 | Cc1ccc(C(=O)N2CCC(Oc3cc(NC(=O)c4ccc(CN5CCN(C)CC5)c(C(F)(F)F)c4)ccc3C)CC2)cn1 | – | 33 nM | 6 h | 46 nM | Active | 0.3% | Active | Active | 2430 ng·h/mL | Active | Active | Active | 0.6% | 0.55% | Active | 825 ng/mL | Active
